Assays:
SNB-19 = assay: Growth inhibition of human SNB19 cells by sulforhodamine B assay; format: functional
SF-539 = assay: Growth inhibition of human SF539 cells by sulforhodamine B assay; format: functional
SF-268 = assay: Growth inhibition of human SF268 cells by sulforhodamine B assay; format: functional
HCT-15 = assay: Growth inhibition of human HCT15 cells by sulforhodamine B assay; format: functional
HCT-116 = assay: Growth inhibition of human HCT116 cells by sulforhodamine B assay; format: functional
HCC 2998 = assay: Growth inhibition of human HCC2998 cells by sulforhodamine B assay; format: functional
COLO 205 = assay: Growth inhibition of human COLO205 cells by sulforhodamine B assay; format: functional
NCI-H23 = assay: Growth inhibition of human NCI-H23 cells by sulforhodamine B assay; format: functional
NCI-H226 = assay: Growth inhibition of human NCI-H226 cells by sulforhodamine B assay; format: functional
[1] = Cytotoxicity against HFF/tert2 after 72 hrs by XTT assay; set-up: species or system Homo sapiens
Outline: (§1)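 Cells grown at 37 °C, 5% CO2; HFF in DMEM with 10% FBS, PrEC in prostate epithelial growth medium. Adherent lines seeded overnight, suspension lines same day; compounds diluted from DMSO stocks into media at various final concentrations, 72 h exposure. XTT reagent added 4 h, absorbance 490 nm (reference 690 nm). Growth as % of vehicle; IC50 from sigmoidal dose-response fit; mean ± SEM, three independent experiments.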

MIA PaCa-2 = assay: Cytotoxicity against human MIAPaCa2 cells after 72 hrs by XTT assay; format: functional, cell-based; conditions: MIA PaCa-2, 72 h; outline: as §1
PC-3 = assay: Cytotoxicity against human PC3 cells after 72 hrs by XTT assay; format: functional, cell-based; conditions: PC-3, 72 h; outline: as §1
[2] = Cytotoxicity against human JeKo1 cells after 72 hrs by XTT assay; format: functional, cell-based; conditions: JeKo-1, 72 h; outline: as §1
Mus musculus [3] = assay: Toxicity in NOD/SCID mouse assessed as potassium level at 5 to 50 mg/kg, […]; format: organism-based; set-up: dose 5-50 mg/kg, route oral; conditions: in vivo, po, 120 h
Mus musculus [4] = assay: Toxicity in NOD/SCID mouse assessed as total protein level at 5 to 50 mg/kg, […] for 5 days; format: organism-based; set-up: dose 5-50 mg/kg; conditions: in vivo, po, 120 h
Mus musculus [5] = assay: Toxicity in NOD/SCID mouse assessed as anemia at 5 to 50 mg/kg, iv and po for 5 days; format: organism-based; set-up: dose 5-50 mg/kg, route oral; conditions: in vivo, 120 h
Mus musculus [6] = assay: Toxicity in NOD/SCID mouse assessed as leukopenia at 5 to 50 mg/kg, […] for 5 days; format: organism-based; set-up: dose 5-50 mg/kg; conditions: in vivo, po, 120 h
Mus musculus [7] = assay: Toxicity in NOD/SCID mouse assessed as thrombocytopenia at 5 to 50 mg/kg, iv and po for 5 days; format: organism-based; set-up: dose 5-50 mg/kg, route oral; conditions: in vivo, 120 h
Mus musculus [8] = assay: Toxicity in NOD/SCID mouse assessed as total necropsies at 5 to 50 mg/kg, […] for 5 days; format: organism-based; set-up: dose 5-50 mg/kg; conditions: in vivo, po, 120 h
Mus musculus [9] = assay: Toxicity in NOD/SCID mouse transplanted with human JeKo1 cells assessed as fatalities at 5 to 50 mg/kg, iv and po for 5 days; format: organism-based; set-up: dose 5-50 mg/kg, route oral; conditions: in vivo, 120 h
Mus musculus [10] = assay: Toxicity in NOD/SCID mouse assessed as blood urea nitrogen level at 5 to 50 mg/kg, iv and po for 5 days; format: organism-based; set-up: dose 5-50 mg/kg, route oral; conditions: in vivo, 120 h
[11] = Antitumor activity against human JeKo1 cells transplanted in NOD/SCID mouse assessed as tumor volume treated iv for 5 days relative to control; format: functional, JeKo-1
Outline: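 Female NOD/SCID mice bearing JeKo-1 tumors transplanted day 1; IV dosing from day 4, daily for five days, at 5, 10, 25 or 50 mg/kg in 3.0% DMSO/6.5% Tween 80/5% glucose, 4 per group. Volume = (length × width²)/2, measured thrice weekly; T/C = median treated tumor volume ÷ median control volume.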

Mus musculus [12] = assay: Toxicity in NOD/SCID mouse assessed as amylase level at 5 to 50 mg/kg, iv and po for 5 days; format: organism-based; set-up: dose 5-50 mg/kg, route oral; conditions: in vivo, 120 h
Mus musculus [13] = assay: Toxicity in NOD/SCID mouse assessed as change in alkaline phosphatase level at 5 to 50 mg/kg, iv and po for 5 days; format: organism-based; set-up: dose 5-50 mg/kg, route oral; conditions: in vivo, 120 h
BT-549 = assay: Growth inhibition of human BT549 cells by sulforhodamine B assay; format: functional
DU-145 = assay: Growth inhibition of human DU145 cells by sulforhodamine B assay; format: functional
UO-31 = assay: Growth inhibition of human UO31 cells by sulforhodamine B assay; format: functional
ACHN = assay: Growth inhibition of human ACHN cells by sulforhodamine B assay; format: functional
A498 = assay: Growth inhibition of human A498 cells by sulforhodamine B assay; format: functional
786-0 = assay: Growth inhibition of human 786-0 cells by sulforhodamine B assay; format: functional
SK-OV-3 = assay: Growth inhibition of human SKOV3 cells by sulforhodamine B assay; format: functional
NCI/ADR-RES = assay: Growth inhibition of human NCI/ADR-RES cells by sulforhodamine B assay; format: functional
OVCAR-5 = assay: Growth inhibition of human OVCAR5 cells by sulforhodamine B assay; format: functional
OVCAR-3 = assay: Growth inhibition of human OVCAR-3 cells by sulforhodamine B assay; format: functional
UACC-62 = assay: Growth inhibition of human UACC62 cells by sulforhodamine B assay; format: functional
M14 = assay: Growth inhibition of human M14 cells by sulforhodamine B assay; format: functional
Malme-3M = assay: Growth inhibition of human MALME-3M cells by sulforhodamine B assay; format: functional
[14] = read-out: Log10GI50 (converted)
[15] = read-out: Log10LC50 (converted)

In the case of `CC(/C=C/[C@@H]1C[C@]2(CO2)CC(C)(C)O1)=C\C[C@H]1CC[C@@H](NC(=O)/C=C\[C@H](C)OC(=O)C(C)C)CC1`, the GI50 (SNB-19; [14]) is reported as 2 µM, the CC50 (SNB-19; [15]) is reported as greater than 100 µM and the TGI (SNB-19; read-out: Log10TGI (converted)) is reported as greater than 100 µM. The GI50 (SF-539; [14]) was 0.372 µM, the CC50 (SF-539; [15]) was greater than 100 µM and the TGI (SF-539; read-out: Log10TGI (converted)) was 18.6 µM. It also gave a GI50 (SF-268; [14]) of 0.263 µM, a CC50 (SF-268; [15]) greater than 100 µM and a TGI (SF-268; read-out: Log10TGI (converted)) greater than 100 µM. For the same compound, the GI50 (HCT-15; [14]) was 0.794 µM, the CC50 (HCT-15; [15]) was greater than 100 µM and the TGI (HCT-15; read-out: Log10TGI (converted)) was 34.7 µM. The GI50 (HCT-116; [14]) was 0.0708 µM, the CC50 (HCT-116; [15]) was greater than 100 µM and the TGI (HCT-116; read-out: Log10TGI (converted)) was greater than 100 µM. It also gave a GI50 (HCC 2998; [14]) of 3.47 µM, a CC50 (HCC 2998; [15]) greater than 100 µM and a TGI (HCC 2998; read-out: Log10TGI (converted)) greater than 100 µM. It also gave a GI50 (COLO 205; [14]) of 0.263 µM, a CC50 (COLO 205; [15]) greater than 100 µM and a TGI (COLO 205; read-out: Log10TGI (converted)) of 1.12 µM. The GI50 (NCI-H23; [14]) was 0.537 µM, the CC50 (NCI-H23; [15]) was greater than 100 µM and the TGI (NCI-H23; read-out: Log10TGI (converted)) was 33.9 µM. It also gave a GI50 (NCI-H226; [14]) of 2.45 µM, a CC50 (NCI-H226; [15]) greater than 100 µM and a TGI (NCI-H226; read-out: Log10TGI (converted)) greater than 100 µM. For the same compound, the IC50 [1] was 9.69 µM, the IC50 (MIA PaCa-2) was 1.2 µM and the IC50 (PC-3) was 2.2 µM. For the same compound, the IC50 [2] was 0.12 µM, the Activity (Mus musculus [3]) was “Non-toxic” and the Activity (Mus musculus [4]) was “Non-toxic”. The Activity (Mus musculus [5]) was “Non-toxic”, the Activity (Mus musculus [6]) was “Non-toxic” and the Activity (Mus musculus [7]) was “Non-toxic”. For the same compound, the Activity (Mus musculus [8]) was “Non-toxic”, the Activity (Mus musculus [9]) was “Non-toxic” and the Activity (Mus musculus [10]) was “Non-toxic”. The T/C [11] was “<=42%”, the Activity (Mus musculus [12]) was “Non-toxic” and the Activity (Mus musculus [13]) was “Non-toxic”. The GI50 (BT-549; [14]) was 0.138 µM, the CC50 (BT-549; [15]) was greater than 100 µM and the TGI (BT-549; read-out: Log10TGI (converted)) was 0.776 µM. For the same compound, the GI50 (DU-145; [14]) was 0.55 µM, the CC50 (DU-145; [15]) was greater than 100 µM and the TGI (DU-145; read-out: Log10TGI (converted)) was greater than 100 µM. For the same compound, the GI50 (UO-31; [14]) was 3.98 µM, the CC50 (UO-31; [15]) was greater than 100 µM and the TGI (UO-31; read-out: Log10TGI (converted)) was greater than 100 µM. The GI50 (ACHN; [14]) was 0.537 µM, the CC50 (ACHN; [15]) was greater than 100 µM and the TGI (ACHN; read-out: Log10TGI (converted)) was 75.9 µM. For the same compound, the GI50 (A498; [14]) was 3.39 µM, the CC50 (A498; [15]) was greater than 100 µM and the TGI (A498; read-out: Log10TGI (converted)) was 74.1 µM. It also gave a GI50 (786-0; [14]) of 2.63 µM, a CC50 (786-0; [15]) greater than 100 µM and a TGI (786-0; read-out: Log10TGI (converted)) greater than 100 µM. It also gave a GI50 (SK-OV-3; [14]) of 0.912 µM, a CC50 (SK-OV-3; [15]) greater than 100 µM and a TGI (SK-OV-3; read-out: Log10TGI (converted)) greater than 100 µM. For the same compound, the GI50 (NCI/ADR-RES; [14]) was 0.501 µM, the CC50 (NCI/ADR-RES; [15]) was greater than 100 µM and the TGI (NCI/ADR-RES; read-out: Log10TGI (converted)) was greater than 100 µM. The GI50 (OVCAR-5; [14]) was 8.32 µM, the CC50 (OVCAR-5; [15]) was greater than 100 µM and the TGI (OVCAR-5; read-out: Log10TGI (converted)) was greater than 100 µM. The GI50 (OVCAR-3; [14]) was 0.229 µM, the CC50 (OVCAR-3; [15]) was greater than 100 µM and the TGI (OVCAR-3; read-out: Log10TGI (converted)) was 3.47 µM. It also gave a GI50 (UACC-62; [14]) of 0.513 µM, a CC50 (UACC-62; [15]) of 46.8 µM and a TGI (UACC-62; read-out: Log10TGI (converted)) of 4.68 µM. For the same compound, the GI50 (M14; [14]) was 0.229 µM, the CC50 (M14; [15]) was greater than 100 µM and the TGI (M14; read-out: Log10TGI (converted)) was 13.8 µM. The GI50 (Malme-3M; [14]) was 1.38 µM, the CC50 (Malme-3M; [15]) was greater than 100 µM and the TGI (Malme-3M; read-out: Log10TGI (converted)) was 61.7 µM.
